# Measured values reported in paper PMC9979192 (Acta Pharmaceutica Sinica. B, 2022).
# Read-outs that look alike come from different tables or passages of the source.
# Key:
# [1] = human plasma; ref a previous study; cited from earlier work
# [2] = test system: golden hamsters; assay: HFHC diet-induced hyperlipidemia in golden hamsters; format: in vivo, golden hamster; details: 2 weeks; 326E 15 and 30 mg/kg, BA 30 mg/kg; vs vehicle
# [3] = monkey plasma; ref a previous study; cited from earlier work
# [4] = test system: hypercholesterolemia patients; details: at 12 weeks, with maximally tolerated statin therapy; cited from earlier work
# [5] = test system: ApoE-/- mice; assay: Western diet-induced atherosclerosis in ApoE-/- mice; format: in vivo, mouse; details: 24 weeks once daily oral
# In short: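 Male ApoE−/− mice were started at 6–8 weeks on a high-fat, high-cholesterol diet for 23–24 weeks, with oral compound dosing. Whole aortas were stained with Sudan IV for plaque, and plasma hsCRP was measured. For hepatic cholesterol, liver lipid residue was resuspended in ethanol with 1% Triton X-100 and assayed with commercial kits.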
# [6] = mouse plasma; ref a previous study; cited from earlier work
# [7] = test system: primary hepatocytes; assay: In vitro cholesterol efflux and Abcg5/8 expression; format: cell-based, mouse; details: 3H-cholesterol, 12 h; BA 50 μmol/L
# In short: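 For Abcg5/Abcg8 mRNA, primary mouse hepatocytes were treated 24 h with 50 μmol/L test compound plus 15 μg/mL cholesterol in 420 μg/mL M-β-CD. For efflux, cells were loaded 12 h with 0.5 μCi/mL 3H-cholesterol plus cholesterol, washed, then given 12.5–50 μmol/L compound with 15 μg/mL cholesterol in serum-free medium for 12 h at 37 °C. 3H in medium and NaOH lysate was counted; T0901317 (1 μmol/L) served as positive control.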
# [8] = rat plasma; ref a previous study; cited from earlier work
# [9] = test system: HCD mice; assay: In vivo cholesterol efflux in HCD mice; parameters: species or system C57BL/6J mice; details: oral 30 mg/kg for 7 days
# [10] = test system: rhesus monkeys; assay: Rhesus monkeys with spontaneous hyperlipidemia, efficacy and safety; format: in vivo, rhesus monkey; details: 2 weeks; 326E 20 mg/kg, atorvastatin 2.4 mg/kg
# [11] = test system: mouse primary hepatocytes; assay: In vitro de novo lipogenesis in primary hepatocytes; format: cell-based; details: 24 h treatment; compared with BA
# In short: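 Hepatocytes came from 8–12-week male C57BL/6J mice by Percoll purification and were kept in Hepato ZYME-SFM with 2 mmol/L l-glutamine and antibiotics at 6 × 10^5 cells/well. Treated either 24 h with 0.1 μCi/well [1,2-14C]-acetate during the last 4 h, or 4 h with the label present. 14C in fatty acids and cholesterol was extracted and scintillation-counted, then normalized to DMSO; n = 3–4.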
# [12] = test system: primary mouse hepatocytes; assay: Glucose output; format: cell-based; details: 6 h, pyruvate 2 mmol/L and lactate 20 mmol/L; compared to BA
# In short: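 Primary hepatocytes from male C57BL/6J mice were treated with the test compound for 6 h in gluconeogenic medium with pyruvate (2 mmol/L) and lactate (20 mmol/L), with or without 4.0 mmol/L l-glutamine. Glucose output into the medium was measured and normalized to the DMSO group; n = 4.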
smiles,measurement,setting,value
"CC(C)(CCCCCC(O)CCCCCC(C)(C)C(=O)O)C(=O)O [BA, Bempedoic acid]",in vitro plasma protein-binding rate,[1],95%–98
same,body weight,[2],significantly decreased
same,in vitro plasma protein-binding rate,[3],95%–98
same,placebo-adjusted decrease from baseline in LDL-C,[4],16.5%
same,hepatic cholesterol content reduced compared to vehicle,[5],37%
same,aortic plaques reduced,"[5]; 326E 15, 30, 60 mg/kg, BA 30 mg/kg",33.4%
same,in vitro plasma protein-binding rate,[6],95%–98
same,cholesterol efflux into the cell culture medium,[7],markedly promoted cholesterol efflux
same,in vitro plasma protein-binding rate,[8],95%–98
same,hepatic cholesterol content,[9],significantly reduced hepatic cholesterol content
"CC(C)c1c(C(=O)Nc2ccccc2)c(-c2ccccc2)c(-c2ccc(F)cc2)n1CC[C@@H](O)C[C@@H](O)CC(=O)O [atorvastatin, Atorvastatin]",body weight during treatment,[10],unchanged
CC(C)(CCCCC=CCCCCCC(C)(C)C(=O)O)C(=O)O [326F],"incorporation of [1,2-14C]-acetate into fatty acids and cholesterol",[11],dose-dependent lipogenesis inhibition
same,cumulative glucose production,[12],reduced with a greater tendency
